Measured values published in ChEMBL document CHEMBL3861955, “Pepluane and Paraliane Diterpenoids from Euphorbia peplus with Potential Anti-inflammatory Activity” (J Nat Prod, 2016).
Residues, ends and D or L forms follow the SMILES beside them. *: point of attachment. Cbz = O=C(OCc1ccccc1)*

Legend:
Mus musculus = organism: Mus musculus; experiment: Cytotoxicity against mouse RAW264.7 cells assessed as decrease in cell viability by MTT assay; assay type: toxicity, cell-based
Procedure, shortened: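 Viability measured by MTT, run alongside the LPS/NO assay in the same RAW264.7 cultures: 2 × 10^5 cells/well in RPMI-1640, 24 h preincubation, compound serial dilutions up to 100 μM, then LPS (1 μg/mL) for 18 h. Absorbance read at 595 nm.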

[1] = Antiinflammatory activity in mouse RAW264.7 cells assessed as inhibition of LPS-induced nitric oxide production after 18 hrs by Griess assay; assay type: functional, cell-based; details: RAW264.7, 18 h
Procedure, shortened: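 RAW264.7 cells seeded at 2 × 10^5 cells/well in RPMI-1640 and preincubated 24 h. Compounds added as serial dilutions from a top concentration of 100 μM, then LPS (1 μg/mL) stimulation for 18 h. Supernatant nitrite measured with Griess reagent after 5 min incubation, absorbance at 550 nm; proteasome inhibitor MG-132 used as positive control.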

Row | IC50 [1] | SMILES | Activity (Mus musculus)
1 | 29.9 µM | CC(=O)O[C@@H]1[C@H]2[C@@H](OC(=O)c3ccccc3)[C@@H](C)C[C@]2(O)[C@H](OC(C)=O)[C@@]2(C)[C@@H]3CC(C)(C)C(=O)[C@]3(OC(C)=O)C[C@@]12C | Non-Toxic
2 | > 50 µM | CC(=O)O[C@@H]1[C@H]2[C@@H](OC(=O)c3ccccc3)[C@@H](C)C[C@]2(O)[C@H](OC(C)=O)[C@@]2(C)[C@@H]3C[C@@](C)(O)C[C@H](O)[C@]3(OC(C)=O)C[C@@]12C | Non-Toxic
3 | 33.7 µM | CC(=O)O[C@@H]1[C@H]2[C@@H](OC(=O)c3ccccc3)[C@@H](C)C[C@]2(O)[C@H](OC(C)=O)[C@@]2(C)[C@@H]3CC(C)(C)C(=O)[C@@H]3C[C@@]12C | Non-Toxic
4 | > 50 µM | CC(=O)O[C@H]1C[C@](C)(O)C[C@@H]2[C@@]1(OC(C)=O)C[C@@]1(C)[C@H](OC(C)=O)[C@H]3[C@@H](O)[C@@H](C)C[C@]3(O)[C@H](OC(C)=O)[C@@]21C | Non-Toxic
5 | 47.5 µM | CC(=O)O[C@@H]1[C@H]2[C@@H](OC(=O)c3ccccc3)[C@@H](C)C[C@]2(O)[C@H](OC(C)=O)[C@@]2(C)[C@@H]3C[C@@](C)(OC(C)=O)CC(=O)[C@]3(OC(C)=O)C[C@@]12C | Non-Toxic
6 | > 50 µM | CC(=O)O[C@H]1C[C@](C)(O)C[C@@H]2[C@@]1(O)C[C@@]1(C)[C@H](OC(C)=O)[C@H]3[C@@H](OC(=O)c4ccccc4)[C@@H](C)C[C@]3(O)[C@H](OC(C)=O)[C@@]21C | Non-Toxic
7 | > 50 µM | CC(=O)OC[C@@]12C[C@@]3(OC(C)=O)C(=O)C(C)(C)C[C@H]3[C@]1(C)[C@@H](OC(C)=O)[C@@]1(O)C[C@H](C)[C@H](OC(=O)c3ccccc3)[C@@H]1[C@H]2OC(C)=O | Non-Toxic
8 | > 50 µM | CC(=O)O[C@@H]1[C@H]2[C@@H](OC(=O)c3ccccc3)[C@@H](C)C[C@]2(O)[C@H](OC(C)=O)[C@@]2(C)[C@@H]3C[C@@](C)(OC(C)=O)C[C@H](O)[C@]3(OC(C)=O)C[C@@]12C | Non-Toxic
9 | 37.1 µM | CC(=O)O[C@H]1C[C@](C)(OC(C)=O)C[C@@H]2[C@@]1(OC(C)=O)C[C@@]1(C)[C@H](OC(C)=O)[C@H]3[C@@H](OC(=O)c4ccccc4)[C@@H](C)C[C@]3(O)[C@H](OC(C)=O)[C@@]21C | Non-Toxic
10 | 38.3 µM | CC(=O)O[C@@H]1[C@H]2[C@@H](OC(=O)c3ccccc3)[C@@H](C)C[C@]2(O)C(=O)[C@@]2(C)[C@@H]3CC(C)(C)C(=O)[C@@H]3C[C@@]12C | Non-Toxic
11 | > 50 µM | CC(=O)O[C@@H]1[C@H]2[C@@H](OC(=O)c3ccccc3)[C@@H](C)C[C@]2(O)[C@H](OC(C)=O)[C@@]2(C)[C@@H]3C[C@@](C)(O)CC(=O)[C@]3(OC(C)=O)C[C@@]12C | Non-Toxic
12 | 43.2 µM | CC(=O)O[C@@H]1[C@H]2[C@@H](OC(=O)c3ccccc3)[C@@H](C)C[C@]2(O)[C@H](OC(C)=O)[C@@]2(C)[C@@H]3CC(C)(C)C(=O)[C@]3(O)C[C@@]12C | Non-Toxic
13 | > 50 µM | CC(=O)O[C@H]1C[C@](C)(O)C[C@@H]2[C@@]1(OC(C)=O)C[C@@]1(C)[C@H](OC(C)=O)[C@H]3[C@@H](OC(=O)c4ccccc4)[C@@H](C)C[C@]3(O)[C@H](OC(C)=O)[C@@]21C | Non-Toxic
14 | 36.6 µM | CC(=O)O[C@@H]1[C@H]2[C@@H](OC(=O)c3ccccc3)[C@@H](C)C[C@]2(O)[C@H](OC(C)=O)[C@@]2(C)[C@@H]3CC(C)=CC(=O)[C@]3(OC(C)=O)C[C@@]12C | Non-Toxic
15 | > 50 µM | CC(=O)OC[C@@]12C[C@@]3(OC(C)=O)C(=O)C=C(C)C[C@H]3[C@]1(C)[C@@H](OC(C)=O)[C@@]1(O)C[C@H](C)[C@H](OC(=O)c3ccccc3)[C@@H]1[C@H]2OC(C)=O | Non-Toxic
16 | > 50 µM | CC(=O)O[C@H]1C[C@](C)(O)C[C@@H]2[C@@]1(OC(C)=O)C[C@@]1(C)[C@H](OC(C)=O)[C@H]3[C@@H](OC(=O)c4ccccc4)[C@@H](C)[C@@H](OC(C)=O)[C@]3(O)[C@H](OC(C)=O)[C@@]21C | Non-Toxic
17 | > 50 µM | CC(=O)O[C@@H]1[C@H]2[C@@H](OC(=O)c3ccccc3)[C@@H](C)C[C@]2(O)[C@H](OC(C)=O)[C@@]2(C)[C@@H]3C[C@](C)(O)CC(=O)[C@]3(OC(C)=O)C[C@@]12C | Non-Toxic
18 | 0.18 µM | CC(C)C[C@@H](C=O)NC(=O)[C@H](CC(C)C)NC(=O)[C@H](CC(C)C)NC(=O)OCc1ccccc1 [MG-132] (Cbz-Leu-Leu-Leu-aldehyde) | –
